Screens deposited in PubChem BioAssay by Johns Hopkins Ion Channel Center.
This is a sample that favours compounds with a hit; in the whole collection about 2.3% have one here.
TRPC6 act = activators of mouse TRPC6 channel. HEK293-TRPC6 membrane potential dye fluorescence; stronger effect = higher value. B-score at 10 µM. 310,000 compounds, 0.13% hits. Q61143;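 active = B-score of the integrated fluorescence ratio above library mean plus 3 SD, and starting fluorescence ratio within library mean plus 5 SD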;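 also: higher score means more depolarization so channel activation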
TRPC4 act = activators of mouse TRPC4 channel; B-score at 10 µM; AID 2237; 310,000 compounds, 0.49% hits; HEK293 TRPC4beta/mu-opioid, Fluo4 calcium fluorescence; stronger effect = higher value;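 active = B-score above 5 SD of library B-scores, and initial fluorescence ratio not above library mean plus 5 SD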;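 also: positive B-score marks a calcium rise read as TRPC4 activation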
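Assay system – TRPC4beta and mu-opioid receptor HEK293 stable cells · Measured by – Fluo4 fluorescence, kinetic · Schedule – dye loading 45 min room temperature, 110 s kinetic read · Read-out – B-scored integrated calcium fluorescence ratio · Controls – buffer and maximal DAMGO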
TRPC6 inhibitor = inhibitors of mouse TRPC6 channel; HEK293-TRPC6, membrane potential dye, ACh-evoked depolarization; stronger effect = lower value; AID 2553; B-score at 10 µM; 310,000 compounds, 1.1% hits; Q61143;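 active = B-score under library mean minus 3 SD, initial fluorescence not abnormally high, positive integrated signal ratio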;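 also: B-score derived from integrated fluorescence ratio over the kinetic read; more negative B-score means stronger inhibition of depolarization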
TRPC4 inh = inhibitors of mouse TRPC4 channel. Q9QUQ5. HEK293 TRPC4beta/mu-opioid, DAMGO-evoked Fluo4 calcium flux; stronger effect = lower value. B-score at 10 µM. 300,000 compounds, 0.39% hits. AID 2247;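 active = B-score over 3 SD under the library average, no early fluorescence shift, positive overall ratio signal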
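Assay system: HEK293 cells with stable TRPC4beta plus mu-opioid receptor expression; Probe or stimulus: DAMGO in two steps, submaximal then maximal; Dosing: single-point compound dosing; Measured by: Fluo4 calcium-dye fluorescence, kinetic read; Read-out basis: B score from integrated Fluo4 fluorescence ratio.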
TRPC4 potent = allosteric potentiators of mouse TRPC4 channel. Q9QUQ5. HEK293 TRPC4beta/mu-opioid, DAMGO EC20, Fluo-4 Ca2+ flux; stronger effect = higher value. B-score at 10 µM. 310,000 compounds, 0.42% hits;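 active = B-score of calcium response area above 5 SD of library B-scores, with initial fluorescence ratio within 5 SD of library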;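 also: B-score of integrated fluorescence ratio over time as area under calcium response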
HEK293 TRPC6 ctr = counter-screen for TRPC6 modulators: effect in parental HEK293 cells | shares compounds with TRPC6 inhibitor | membrane potential dye fluorescence | membrane potential signal change, % at 10 µM | 2,400 compounds, 51% hits | AID 488924;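 active = membrane potential signal moves up or down beyond 5 SD from buffer-only wells, on both duplicate plates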
HEK293 MPD ctr 2 = parental HEK293 nonspecific activity of TRPC6 modulators, second screen; shares compounds with TRPC6 inhibitor; membrane potential dye fluorescence; after compound, maximal acetylcholine stimulation; inhibition, % at 10 µM; 2,400 compounds, 14% hits; AID 488926;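 active = membrane potential signal drops by more than 5 SD from the mean control signal, in both duplicate plates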;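 also: plate controls were acetylcholine ECmax control wells for no effect and buffer only wells for full effect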
TRPC4 ctr mod = mouse TRPC4 off-target activity of TRPC6 modulators. percent change from control (negative = decrease, positive = increase), % at 10 µM. 2,400 compounds, 69% hits. shares compounds with TRPC6 inhibitor. AID 488927. HEK293 TRPC4/mu-opioid, membrane potential fluorescence;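 active = membrane potential signal moved up or down beyond 5 SD of buffer control wells, in both duplicate plates, actives on both sides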;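 also: plate controls were assay buffer wells for no effect and DAMGO maximal-effect wells for full effect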
TRPC4 ctr inh 2 = second selectivity test of TRPC6 modulators against mouse TRPC4. shares compounds with TRPC6 inhibitor. HEK293 TRPC4/mu-opioid, membrane potential dye fluorescence; stimulated with maximal-effect DAMGO. inhibition, % at 10 µM. 2,400 compounds, 55% hits;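 active = drop in membrane potential signal beyond 5 SD of the control wells in both duplicate plates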;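 also: TRPC4 counter screen for TRPC6 hits run under conditions tuned for TRPC6 not TRPC4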
TRPC6 inh conf = mouse TRPC6 inhibitor confirmation; HEK293-TRPC6, membrane potential dye, ACh-evoked depolarization; 3,300 compounds, 43% hits; shares compounds with TRPC6 inhibitor; AID 488960; inhibition, % at 10 µM;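 active = fluorescence ratio falls more than 5 SD below the full-stimulation control mean, in both duplicate runs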;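 also: integrated fluorescence ratio of peak minus minimum over baseline after agonist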
TRPC6 act conf = mouse TRPC6 activator confirmation | shares compounds with TRPC6 inhibitor | HEK293-TRPC6 membrane potential dye fluorescence, FDSS | activation, % at 10 µM | 2,800 compounds, 11% hits;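 active = ratio signal rise beyond 5 SD above unstimulated control wells' mean, seen in both duplicate runs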;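 also: plate controls were buffer EC0 wells for no effect and acetylcholine ECmax response for full effect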
Starred values were filed as active, the others as inactive; i = inactive; / = no result given; + = active, no number.

SMILES | TRPC6 act | TRPC4 act | TRPC6 inhibitor | TRPC4 inh | TRPC4 potent | HEK293 TRPC6 ctr | HEK293 MPD ctr 2 | TRPC4 ctr mod | TRPC4 ctr inh 2 | TRPC6 inh conf | TRPC6 act conf
C/C(CCc1ccc2c(c1)OCO2)=N\NC(=O)c1ccccc1Br | i | i | i | i | i | / | / | / | / | / | /
Cc1ccn2c(Nc3ccccc3C)c(-c3cccnc3)nc2c1 | i | i | -5.7* | i | i | -166.0%* | i | -32.5%* | 77.0%* | 46.5%* | i
C=CCn1c(SCC(=O)c2cc(C)n(CC3CCCO3)c2C)nnc1-c1ccccc1 (stereo not given) | 16* | i | i | i | i | 110.5%* | i | 26.5%* | i | / | 82.5%*
OC(c1cccs1)(c1cccs1)C1C[N+]2(CF)CCC1CC2 (stereo not given) | i | i | -6.44* | i | i | i | i | i | i | 40.0%* | i
COCCN(C(=O)COC(=O)CCC(=O)c1cccs1)c1c(N)n(Cc2ccccc2)c(=O)[nH]c1=O | i | i | i | i | i | / | / | / | / | / | /
CC(C)C(NC(=O)CN(c1ccc2c(c1)OCCO2)S(=O)(=O)c1ccccc1)C(C)C | i | i | i | i | i | / | / | / | / | / | /
COc1ccc(OCCN2CCN(C(=O)c3ccc(OC)c(OC)c3)CC2)cc1 | i | i | i | i | i | / | / | / | / | / | /
Cc1ccccc1C(=O)Nc1cccc(NC(=S)NC(=O)c2cccs2)c1 | i | i | i | i | i | / | / | / | / | / | /
OCCN1CCN(c2nc(NCc3ccco3)c3ccccc3n2)CC1 | i | i | -6.01* | i | i | -228.5%* | i | -38.5%* | 57.0%* | i | i
COc1ccc(CCNC(=O)c2cc3c(cc2Cl)N2CCCCCC2=NS3(=O)=O)cc1 | i | i | i | i | i | / | / | / | / | / | /
Cc1cc(C)n2[nH]c(=O)c(N=Nc3cccc(C(F)(F)F)c3)c2n1 | i | i | i | i | i | / | / | / | / | / | /
Clc1ccc(C2Nc3cccc4cccc(c34)N2)cc1 | i | i | i | i | i | / | / | / | / | / | /
Oc1ccc(-c2csc(-c3cccnc3)n2)cc1O | i | i | i | i | i | / | / | / | / | / | /
O=C(c1ccccc1Cl)N1CCN(Cc2ccc3c(c2)OCO3)CC1 | 12.7* | i | i | i | i | i | i | i | i | i | 32.5%*
COc1ccc(/C=C2\SC(=NCc3ccccc3)NC2=O)cc1 | i | i | -6.21* | i | i | i | i | i | i | i | i
COc1ccc2nc(C)cc(N3CCOCC3)c2c1 | i | i | -11.6* | i | i | -427.5%* | 100.0%* | -60.0%* | 67.0%* | 76.0%* | i
Oc1ccc(CCNc2c3ccccc3nc3ccccc23)cc1O | i | i | -4.99* | i | i | -91.5%* | i | -13.5%* | i | i | i
CC(C)(C)c1ccc(S(=O)(=O)N2CCN(C3CCCC3)CC2)cc1 | i | i | i | i | i | / | / | / | / | / | /
